High-throughput results: PubChem, several laboratories
HIV Env fusion = inhibitors of HIV-1 Env-driven cell-cell fusion, primary screen, HeLa-JRFL effector, CEM21 target cells, luciferase; 1.1% of 360,000 active; AID 651610, 2012; inhibition, % at 12.3 µM;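 active = mean replicate inhibition score of at least 50 and every replicate individually at or above 50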;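 note: 0% = plate neutral controls and 100% = maraviroc near 300 nM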
NR2E3 ag-1 = NR2E3 agonists in two-hybrid cells, primary screen, cell-based, luminescence, CHO-S, Gal4-NCOR/VP16-NR2E3. Photoreceptor-specific nuclear receptor (Homo sapiens), Q9Y5X4. luciferase. inhibition of corepressor binding, % at 3.98 µM. 0.35% of 360,000 active;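 active = inhibition above the mean of all tested compounds plus 3 SD, cut at about 70% in these data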;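 note: 0% = DMSO with NR2E3 transfected cells and 100% = cells lacking NR2E3 construct; higher means lower luciferase signal from less NR2E3 corepressor binding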
Target sequence (Q9Y5X4 whole entry, looked up, the tested form may be a part): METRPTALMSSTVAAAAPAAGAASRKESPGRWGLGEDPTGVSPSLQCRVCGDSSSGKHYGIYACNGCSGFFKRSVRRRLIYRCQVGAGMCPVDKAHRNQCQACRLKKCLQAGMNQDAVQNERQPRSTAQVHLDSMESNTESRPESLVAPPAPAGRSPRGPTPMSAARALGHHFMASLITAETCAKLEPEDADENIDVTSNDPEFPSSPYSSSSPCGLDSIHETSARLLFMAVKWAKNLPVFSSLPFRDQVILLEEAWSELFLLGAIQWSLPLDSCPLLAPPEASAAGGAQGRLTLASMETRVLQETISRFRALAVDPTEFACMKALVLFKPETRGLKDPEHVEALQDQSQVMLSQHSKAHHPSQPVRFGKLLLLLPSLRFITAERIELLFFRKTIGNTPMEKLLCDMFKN
NR2E3 ag-2 = inhibitors of NR2E3-RetCOR corepressor binding, primary screen, NR2E3 agonist project, biochemical, TR-FRET, GST-NR2E3, biotin-RetCOR; inhibition of corepressor binding, % at 4.78 µM; 0.12% of 320,000 active; 1536-well;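 active = percent inhibition above the cutoff of mean plus 3 SD of all tested compounds, set per screening campaign, cut at about 20% in these data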;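 note: 0% = DMSO wells and 100% = biotin wells as full block of FRET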
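system = GST-tagged NR2E3 plus biotinylated RetCOR corepressor | input = 1.35 nM GST-NR2E3 | also added = 7 nM biotin-RetCOR | schedule = 5 h incubation at 4 °C | measured by = TR-FRET with europium anti-GST and streptavidin-D2, 340 nm excitation | read-out = percent loss of FRET ratio relative to control wells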
V-ATPase pH = regulators of yeast V-ATPase proton pumping, primary screen, pHLuorin cytosolic pH fluorescence. S. cerevisiae. AID 504577, 2011. response, % at 10 µM. 0.37% of 350,000 active; in the data active = response mostly above about 7.3%, no sharp cut-off; inactive = mostly below about 5.4%; note: actives read high
GAA850 FXN act = FXN promoter activators, primary screen, cell-based, luciferase luminescence, HEK293 lucGAA850. HEK293 lucGAA850 FXN promoter luciferase reporter, 24 h; percent of 10 µM SAHA response. 0.56% of 360,000 active. AID 540364, 2011. activation, % at 6 µM;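 active = activation above the average of all compounds screened plus 3 SD, cutoff fixed separately per campaign, cut at about 7.5% in these data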;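 note: 0% = DMSO wells and 100% = 10 µM SAHA wells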
GalR3 antag = GalR3 antagonists in HEK293 cells, primary screen, cell-based, fluorescence readout. HEK293 GalR3-CNG cAMP membrane potential fluorescence; galR3 body fused to GalR1 C-terminus. inhibition, % at 3 µM. 0.44% of 360,000 active;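 active = inhibition above the screen-wide average plus 3 SD, cut at about 13% in these data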;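 note: forskolin and galanin both at EC90 stimulate the cells; cAMP rise reported by CNG channel membrane potential dye signal; 0% = forskolin plus galanin with DMSO and 100% = forskolin alone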
Target sequence (O60755 1-299 limits assumed): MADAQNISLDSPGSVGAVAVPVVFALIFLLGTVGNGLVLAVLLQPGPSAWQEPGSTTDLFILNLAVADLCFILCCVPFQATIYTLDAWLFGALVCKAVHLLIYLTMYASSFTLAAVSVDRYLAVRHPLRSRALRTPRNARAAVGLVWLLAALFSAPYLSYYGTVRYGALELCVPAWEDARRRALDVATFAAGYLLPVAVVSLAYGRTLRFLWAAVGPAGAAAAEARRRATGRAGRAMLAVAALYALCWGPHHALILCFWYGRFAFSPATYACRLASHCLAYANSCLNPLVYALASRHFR
NR2E3 ag confirm = NR2E3 agonist confirmation in cells, cell-based, luminescence, CHO-S two-hybrid | shares compounds with NR2E3 ag-1 | CHO-S mammalian two-hybrid NR2E3-NCOR, luciferase luminescence | inhibition, % at 3.98 µM | 51% of 2,300 active | AID 624378, 2012;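 active = average inhibition above a cutoff equal to the mean inhibition of all tested compounds plus one SD, cut at about 70% in these data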;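 note: 0% = DMSO in NR2E3 cells and 100% = DMSO in cells lacking NR2E3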
VP16 counter = GAL4-VP16 reporter modulators, confirmation, counter-screen for NR2E3 agonist project, cell-based, luminescence, CHO-S, high throughput; 29% of 2,300 active; shares compounds with NR2E3 ag-1; inhibition, % at 3.98 µM; CHO-S GAL4-VP16 luciferase reporter; AID 624379, 2012;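 active = mean inhibition above a cutoff equal to the average over all tested compounds plus one standard deviation, cut at about 70% in these data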;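 note: luciferase from a UAS reporter driven by GAL4-VP16 transactivation; 0% = DMSO with VP16-transfected cells and 100% = DMSO with cells lacking VP16; higher means less reporter light so more repression of VP16 activity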
* = called active by the depositor; ? = inconclusive; / = no result shown; [ ] = remark or other dose. Shown are actives, neighbours in structure and some others; about 2.2% of the full set was active somewhere.

SMILES | HIV Env fusion | NR2E3 ag-1 | NR2E3 ag-2 | V-ATPase pH | GAA850 FXN act | GalR3 antag | NR2E3 ag confirm | VP16 counter
C[C@H](CO)N1C[C@H](C)[C@@H](CN(C)C(=O)CN(C)C)Oc2cc(C#C[C@@H](C)O)ccc2S1(=O)=O | 19.5[16.7 µM] | / | / | / | / | / | / | /
C[C@@H]1CN([C@H](C)CO)S(=O)(=O)c2ccc(Br)cc2O[C@H]1CN(C)Cc1ccncc1 | 2.5[16.7 µM] | / | / | / | / | / | / | /
COc1ccccc1CNC(=O)CC1C(=O)NCCN1C1Cc2ccccc2C1 (stereo not given) | 8.5 | -33.9 | -2.3 | -0.5 | 1.4 | 0.2 | / | /
Cc1ccc2ccc3ccc(C)nc3c2n1 | / | 92.1* | 2.6 | -1.1 | -6.7 | / | 40.2 | 28.5
O=C(CSc1nc2ccccc2c(=O)[nH]1)Nc1ccc(Br)cc1 | 12.7 | -31.8 | -2.9 | -1.7 | 0.3 | -1.6 | / | /
CN(C)C(=O)c1cc2c(c(-c3cccc(-c4ccccc4F)c3)n1)[C@H](CCO)N(S(C)(=O)=O)C2 | 18.9[16.7 µM] | / | / | / | / | / | / | /
C[C@H]1CN([C@@H](C)CO)C(=O)Cc2cc(NC(=O)C3CCCCC3)ccc2O[C@@H]1CN(C)C(=O)Nc1ccccc1 | 6.4[16.7 µM] | / | / | / | / | / | / | /
CCOc1ccc(CN(C)c2ccc(S(=O)(=O)N3CCN(C)CC3)cc2[N+](=O)[O-])cc1OC | / | 65.7 | 3.1 | 2.2 | -2.8 | / | 77.6* | 68.5
Cc1cc(Br)ccc1NC(=O)CN(C)C(=O)C1CCN(c2ncnc3sc(C)c(C)c23)CC1 | / | 62.3 | / | 12.9 | -1.0 | -4.9 | 26.0 | 41.3
C[C@@H](NC(=O)C[C@@H]1C=C[C@H](NC(=O)Nc2ccc3c(c2)OCO3)[C@H](CO)O1)c1ccccc1 | -20.9[16.7 µM] | / | / | / | / | / | / | /
O=C(O)C1CCCCC1C(=O)Nc1ccc2c(c1)OCCO2 (stereo not given) | / | 62.8 | 3.5 | 2.7 | -13.2 | -3.6 | 6.4 | -14.7
COc1ccc(NC(=O)N(C)C[C@H]2OCCCC[C@@H](C)Oc3ccc(NS(=O)(=O)c4ccc(OC)cc4)cc3C(=O)N([C@H](C)CO)C[C@@H]2C)cc1 | -47.6[16.7 µM] | / | / | / | / | / | / | /
Cc1nc2ccc(NS(=O)(=O)c3ccc(F)c(F)c3)cc2s1 | / | 64.7 | 2.9 | 3.1 | 1.8 | -5.4 | 59.1 | 45.7
Cc1ccc(-c2csc3ncnc(Sc4nnc(CN5CCCCCC5=O)o4)c23)cc1 | 2.0 | 69.4 | 2.0 | 1.4 | -4.5 | -1.0 | -14.9 | 14.8
Cc1noc(C)c1S(=O)(=O)Nc1ccc2c(c1)CC(=O)N([C@H](C)CO)C[C@@H](C)[C@H](CN(C)C(=O)Nc1cccc3ccccc13)O2 | 3.1[16.7 µM] | / | / | / | / | / | / | /
COc1ccc(Cl)cc1Cn1c(C)c(C(=O)NCc2cccc([N+](=O)[O-])c2)sc1=O | -11.6 | 54.3 | / | / | 0.1 | 6.1 | 24.0 | 4.8
CCS(=O)(=O)N[C@@H]1CC[C@@H](CC(=O)Nc2ccc(-c3ccccc3)cc2)O[C@@H]1CO | -12.1[16.7 µM] | / | / | / | / | / | / | /
O=C(NCc1cccnc1)/C(=C/c1ccc(-c2ccc(Cl)cc2)o1)S(=O)(=O)c1ccccc1 | / | 89.9* | -0.8 | 10.0 | -8.1 | -5.3 | 47.4 | -31.5
CC(C)Cn1c(N)c(C(=O)COC(=O)CC23CC4CC(CC(C4)C2)C3)c(=O)n(C)c1=O | / | 93.6* | 3.1 | 0.7 | -2.7 | -4.2 | 93.4* | 76.4*
CCCC(=O)Nc1ccc2c(c1)C(=O)N(C)C[C@H](OC)[C@@H](C)CN(C(=O)c1ccccc1F)[C@H](C)CO2 | 10.6[16.7 µM] | / | / | / | / | / | / | /
Cc1ccc(SCc2cc(=O)[nH]c(Nc3nc(C)c4cccc(C)c4n3)n2)cc1 | -43.3 | -15.4 | 0.0 | -4.4 | 1.0 | 2.3 | / | /
C[C@@H]1CN([C@H](C)CO)C(=O)c2cc(C3=CCCCC3)cnc2O[C@H]1CN(C)C(=O)Cc1cccnc1 | -51.2[16.7 µM] | / | / | / | / | / | / | /
Cc1ccc(-n2nnnc2-c2cccc(C)c2)cc1 | 1.6 | -0.8 | 3.7 | -2.6 | 2.6 | -8.8 | / | /
Cc1nn(Cc2ccc(Cl)c(Cl)c2)c(C)c1NC(=O)c1cc(-c2ccco2)on1 | ? | 51.1 | 2.1 | 18.1 | 1.4 | -7.7 | 78.6* | 66.1
Cc1nc2ccc(NS(=O)(=O)c3ccc4c(c3)OCCO4)cc2s1 | / | 94.2* | -4.2 | 0.7 | -3.0 | 102.5* | 97.3* | 91.1*
SMILES | HIV Env fusion | NR2E3 ag-1 | NR2E3 ag-2 | V-ATPase pH | GAA850 FXN act | GalR3 antag | NR2E3 ag confirm | VP16 counter
COc1cccc(CN(C)C(=O)c2cccc(S(=O)(=O)N3CCN(c4ccc(F)cc4)CC3)c2)c1OC | 15.3 | 64.1 | 4.0 | 3.3 | -5.0 | -4.5 | 79.4* | 69.3
CN1CCc2c(sc(NC(=O)c3ccc([N+](=O)[O-])o3)c2C(N)=O)C1 | 71.7* | 57.2 | -5.0 | -0.6 | -3.4 | 2.4 | 48.9 | 40.2
COc1ccccc1NC(=O)c1cc(N)cc(C(=O)Nc2ccccc2OC)c1 | 3.1 | -11.4 | 1.7 | -0.1 | 1.4 | -2.1 | / | /
O=C(c1cccc(S(=O)(=O)N2CCN(c3ccc(F)cc3)CC2)c1)N1CCCCCCC1 | 7.4 | 51.7 | 0.5 | -3.4 | 1.7 | 1.0 | 42.5 | 43.1
COC1(OC)C(/C=C/c2ccc(C)cc2)C(C#N)(C#N)C1(OC)OC (stereo not given) | 12.7 | 77.1* | -3.2 | 4.3 | -2.6 | -2.7 | -30.6 | 6.7
CC(=O)c1ccc(NC(=O)CSc2nnc(-c3ccco3)c(-c3ccco3)n2)cc1 | -17.3 | -47.1 | 0.0 | 1.1 | 3.5 | -8.8 | / | /
CN(C)C(=O)C[C@@H]1CC[C@H](NC(=O)C2CC2)[C@H](CO)O1 | -10.5[16.7 µM] | / | / | / | / | / | / | /
Cc1ccc(NS(=O)(=O)c2ccc(-n3cccn3)cc2)cc1C | 2.0 | 56.8 | 3.9 | -0.5 | -1.5 | -7.4 | 59.0 | 52.3
C[C@@H]1CCCCO[C@H](CN(C)Cc2ccc3c(c2)OCO3)[C@H](C)CN([C@@H](C)CO)C(=O)c2cc(NC(=O)Cc3ccccc3)ccc2O1 | -21.3[16.7 µM] | / | / | / | / | / | / | /
C[C@H](O)C#Cc1cnc2c(c1)C(=O)N([C@@H](C)CO)C[C@@H](C)[C@H](CN(C)C(=O)Cc1ccncc1)O2 | -0.4[16.7 µM] | / | / | / | / | / | / | /
CCC(C)c1ccc(C(C)NC(=S)NC2CCCCC2)cc1 (stereo not given) | / | 85.1* | -0.6 | 0.7 | -3.3 | -3.9 | 57.2 | 48.4
Cc1cc(N2CCN(C/C=C/c3ccccc3)CC2)n2ncnc2n1 | 34.0 | 48.7 | 2.7 | 2.6 | -1.4 | -1.7 | 33.9 | 51.1
Fc1ccc(-[n+]2nc(Nc3ccccc3)sc2-c2c(Cl)cccc2Cl)cc1 | -1.9 | -12.6 | 1.2 | -7.1 | -3.3 | -3.4 | / | /
